Experimental findings from ChEMBL document CHEMBL1135438, “Synthesis and pharmacological characterization of novel analogues of the nicotinic acetylcholine receptor agonist (+/-)-UB-165” (J Med Chem, 2002) are described below.

The target of assay [1] is Neuronal acetylcholine receptor subunit alpha-7 (Rattus norvegicus, UniProt Q05941). The experiment in a line: Binding affinity at rat brain Nicotinic acetylcholine receptor alpha7.
Assay [2] has as its target T1, Neuronal acetylcholine receptor; alpha3/beta4 (Rattus norvegicus, UniProt P04757+P12392). Description: Binding affinity at rat brain Nicotinic acetylcholine receptor alpha3-beta4.
The nature of assay [3]: Compound was tested for its potency at Nicotinic acetylcholine receptor alpha3-beta4 relative to that of Nicotinic acetylcholine receptor alpha4-beta2.
For assay [4], the target named is Neuronal acetylcholine receptor; alpha4/beta2 (Rattus norvegicus, UniProt P09483+P12390). The experiment in a line: Binding affinity at rat brain Nicotinic acetylcholine receptor alpha4-beta2. The essentials: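 Rat brain P2 membranes (250 μg protein) competed against 10 nM (–)-[3H]nicotine, 30 min room temperature then 1 h at 4 °C; filtration. Nonspecific binding with 1 mM (–)-nicotine.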

In assay [5] the target is T1, Neuronal acetylcholine receptor; alpha3/beta4. Description: Activation potency at Nicotinic acetylcholine receptor alpha3beta4, expressed as concentration required to achieve a half maximal activation. The class given is protein-complex assay. A digest of the protocol:
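Rat α3β4 nAChR stably expressed in L cells, induced 7–10 days with 1 μM dexamethasone; cells loaded with 5 μM fluo-3 (1 h, room temperature, dark). Agonist given in high-calcium buffer (75 mM CaCl2, pH 7.4), fluorescence followed 16 s.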

Assay [6] concerns the target Neuronal acetylcholine receptor subunit alpha-7 (Rattus norvegicus) (UniProt Q05941). The experiment in a line: Compound was tested for its potency at Nicotinic acetylcholine receptor alpha-7 relative to that of Nicotinic acetylcholine receptor alpha4-beta2.
Assay [7] is described as follows: Ratio of Ki (binding affinity) relative to activation potency.

Chain of Neuronal acetylcholine receptor; alpha4/beta2 (P09483 whole entry): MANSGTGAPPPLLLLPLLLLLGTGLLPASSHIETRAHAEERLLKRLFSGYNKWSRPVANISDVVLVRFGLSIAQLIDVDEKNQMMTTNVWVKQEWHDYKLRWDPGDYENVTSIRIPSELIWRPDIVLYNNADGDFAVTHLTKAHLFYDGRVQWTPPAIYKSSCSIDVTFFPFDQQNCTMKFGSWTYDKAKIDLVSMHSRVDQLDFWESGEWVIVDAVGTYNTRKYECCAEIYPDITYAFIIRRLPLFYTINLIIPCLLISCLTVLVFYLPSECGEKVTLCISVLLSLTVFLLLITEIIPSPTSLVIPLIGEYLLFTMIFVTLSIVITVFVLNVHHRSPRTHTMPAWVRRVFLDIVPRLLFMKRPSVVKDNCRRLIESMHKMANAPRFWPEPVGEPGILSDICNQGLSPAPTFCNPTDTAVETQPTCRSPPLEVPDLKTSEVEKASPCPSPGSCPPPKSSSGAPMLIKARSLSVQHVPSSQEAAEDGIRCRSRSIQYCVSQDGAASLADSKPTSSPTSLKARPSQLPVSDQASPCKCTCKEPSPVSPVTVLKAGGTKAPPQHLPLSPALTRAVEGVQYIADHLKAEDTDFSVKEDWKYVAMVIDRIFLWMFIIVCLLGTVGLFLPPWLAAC
Chain of Neuronal acetylcholine receptor; alpha4/beta2 (P12390 whole entry): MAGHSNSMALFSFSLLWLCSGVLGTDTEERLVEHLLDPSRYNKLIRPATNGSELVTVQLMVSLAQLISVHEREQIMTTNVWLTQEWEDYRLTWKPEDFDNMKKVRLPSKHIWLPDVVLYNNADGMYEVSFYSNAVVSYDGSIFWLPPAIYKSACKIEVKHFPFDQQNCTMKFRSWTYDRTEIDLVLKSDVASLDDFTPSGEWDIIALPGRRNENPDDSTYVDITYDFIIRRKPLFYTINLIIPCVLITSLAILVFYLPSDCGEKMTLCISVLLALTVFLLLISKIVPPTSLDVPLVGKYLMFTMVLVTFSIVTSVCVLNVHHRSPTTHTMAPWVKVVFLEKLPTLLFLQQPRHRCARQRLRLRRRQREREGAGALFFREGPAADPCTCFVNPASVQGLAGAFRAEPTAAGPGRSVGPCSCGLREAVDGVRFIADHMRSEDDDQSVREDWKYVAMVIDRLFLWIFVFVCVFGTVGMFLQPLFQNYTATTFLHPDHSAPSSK
Chain of Neuronal acetylcholine receptor subunit alpha-7 (Q05941 whole entry): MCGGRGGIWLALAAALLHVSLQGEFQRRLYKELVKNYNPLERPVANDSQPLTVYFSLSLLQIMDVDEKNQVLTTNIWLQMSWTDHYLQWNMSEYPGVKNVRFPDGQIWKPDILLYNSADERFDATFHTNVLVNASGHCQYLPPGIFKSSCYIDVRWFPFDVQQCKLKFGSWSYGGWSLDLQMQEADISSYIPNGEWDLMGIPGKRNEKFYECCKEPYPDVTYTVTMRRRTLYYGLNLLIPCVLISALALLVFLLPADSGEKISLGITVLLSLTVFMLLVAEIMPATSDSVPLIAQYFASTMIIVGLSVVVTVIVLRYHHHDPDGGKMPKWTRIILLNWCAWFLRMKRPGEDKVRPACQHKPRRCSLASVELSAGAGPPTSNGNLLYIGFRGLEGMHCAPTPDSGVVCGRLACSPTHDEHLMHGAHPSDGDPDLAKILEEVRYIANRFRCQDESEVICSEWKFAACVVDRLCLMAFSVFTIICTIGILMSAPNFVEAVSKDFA
Chain of Neuronal acetylcholine receptor subunit alpha-7 (Rattus norvegicus) (Q05941 whole entry): as above
T1 sequence (P04757 whole entry): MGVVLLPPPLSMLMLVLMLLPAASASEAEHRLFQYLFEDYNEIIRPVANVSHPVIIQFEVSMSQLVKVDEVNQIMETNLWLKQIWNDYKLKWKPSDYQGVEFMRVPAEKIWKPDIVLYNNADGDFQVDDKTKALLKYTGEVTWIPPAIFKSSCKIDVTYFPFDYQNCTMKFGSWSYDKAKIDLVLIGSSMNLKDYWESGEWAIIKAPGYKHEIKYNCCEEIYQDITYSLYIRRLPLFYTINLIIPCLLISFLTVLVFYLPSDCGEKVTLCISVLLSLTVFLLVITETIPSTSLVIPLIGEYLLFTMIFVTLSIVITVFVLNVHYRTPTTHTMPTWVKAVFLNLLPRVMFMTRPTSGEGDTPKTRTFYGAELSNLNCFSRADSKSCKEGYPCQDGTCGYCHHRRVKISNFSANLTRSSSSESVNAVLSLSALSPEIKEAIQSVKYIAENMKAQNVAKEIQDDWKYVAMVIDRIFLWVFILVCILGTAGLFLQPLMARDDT
T1 sequence (P12392 whole entry): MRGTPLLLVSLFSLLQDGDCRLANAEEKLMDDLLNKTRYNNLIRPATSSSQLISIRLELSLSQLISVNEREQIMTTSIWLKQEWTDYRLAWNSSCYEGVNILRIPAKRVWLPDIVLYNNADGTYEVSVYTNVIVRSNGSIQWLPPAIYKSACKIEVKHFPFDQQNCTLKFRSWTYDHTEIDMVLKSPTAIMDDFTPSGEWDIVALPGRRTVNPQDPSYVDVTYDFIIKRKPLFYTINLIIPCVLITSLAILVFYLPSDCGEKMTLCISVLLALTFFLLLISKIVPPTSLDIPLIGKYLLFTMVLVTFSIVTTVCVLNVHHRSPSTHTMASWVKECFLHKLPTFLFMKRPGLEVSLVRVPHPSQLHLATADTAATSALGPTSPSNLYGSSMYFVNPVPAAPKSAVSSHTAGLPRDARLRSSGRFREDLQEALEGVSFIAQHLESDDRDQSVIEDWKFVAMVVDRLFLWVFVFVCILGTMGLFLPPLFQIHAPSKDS

As to `Clc1ccc(C2=CCCC3CCC2N3)cn1` (racemic), in assay [1], the Ki (commonly a dissociation constant, usually derived from enzyme kinetics or from competition with a known ligand) is 2760 nM.

With `C1=C(c2ccncc2)C2CC[C@H](CC1)N2`, the Ki in assay [2] is 22000 nM; in assay [1], more than 50000 nM; in assay [4], 11000 nM. In addition, in assay [3], the Affinity ratio amounted to 2. The half-maximal effective concentration (EC50) (commonly the midpoint of the concentration-response curve) in assay [5] is more than 100000 nM.

`C1=C(c2cccnc2)C2CC[C@H](CC1)N2`: the values for the Ki in assay [1] and in assay [4] were 89 nM and 0.43 nM, respectively.

Regarding `C1=C(c2ccccn2)C2CC[C@H](CC1)N2`, the Ki in assay [2] was 10500 nM; in assay [1], 47500 nM. Further, the figures for the Affinity ratio in assay [3] and in assay [6] were 6.8 and 31, respectively. This compound gave an EC50 in assay [5] of more than 100000 nM.

Consider `C1=C(c2cncnc2)C2CC[C@H](CC1)N2`, for which the Ki turned out to be 236 nM in assay [2], 1710 nM in assay [1] and 2.45 nM in assay [4]. For the same compound, the Affinity ratio in assay [3] came to 96; in assay [6] it was 696. The EC50 in assay [5] was determined as 3890 nM. In addition, the Ratio in assay [7] was 16.

On to `C1=C(c2cnccn2)C2CC[C@H](CC1)N2`, for which the Ki in assay [2] amounted to 2850 nM; in assay [1], 5770 nM; in assay [4], 58 nM. Further, the Affinity ratio in assay [3] came to 49; in assay [6], 100. The compound also registered an EC50 in assay [5] of more than 100000 nM.

For `C1=C(c2cccnn2)C2CC[C@H](CC1)N2`, the results for the Ki in assay [2], in assay [1] and in assay [4] were 306 nM, 68.4 nM and 2.6 nM, respectively. In addition, the Affinity ratio in assay [3] amounted to 20; in assay [6], 118. Further, the EC50 in assay [5] came out at 4190 nM. Also, in assay [7], the Ratio turned out to be 14.
